≈ marks a conversion by molar mass, not a printed value. Calls of active or inactive are those of the source. The calls are words filed in the database; no cut-off is given here.

The subject of test [1] is Escherichia coli. As to the kind of experiment: Antibacterial activity against tolC/rfaC-deficient Escherichia coli. Format: functional.
For test [2], the target named is DNA ligase 1 (Homo sapiens) (UniProt P18858). The test can be described thus: Inhibition of human DNA Ligase 1.
Test [3] has as its system Escherichia coli. The test can be described thus: Antibacterial activity against tolC/rfaC-deficient Escherichia coli harboring ligA251 mutant. Format: functional. A digest of the protocol:
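MIC read-out. The E. coli strain carries only the ligA251 allele (L15F exchange), which gives more than 20-fold reduced ligation activity and sensitizes it to LigA inhibitors.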

Test [4] is described as follows: Inhibition of Escherichia coli NAD-dependent DNA ligase.
In another test the test system is Streptococcus pneumoniae. The test can be described thus: Antibacterial activity against wild type Streptococcus pneumoniae A-216 by CLSI dilution method. Format: functional.
The test system of the next test is Haemophilus influenzae. The test can be described thus: Antibacterial activity against wild type Haemophilus influenzae A921 by CLSI dilution method. The class given is functional.
For test [5], the target named is T1, Dihydrofolate reductase (Homo sapiens) (UniProt P00374).
T1 sequence (whole entry): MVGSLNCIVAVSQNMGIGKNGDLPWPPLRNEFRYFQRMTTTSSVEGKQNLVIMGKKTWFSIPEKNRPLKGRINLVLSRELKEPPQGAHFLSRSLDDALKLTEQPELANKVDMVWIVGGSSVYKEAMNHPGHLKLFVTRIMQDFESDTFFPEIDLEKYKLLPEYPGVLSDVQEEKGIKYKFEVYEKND
The test can be described thus: Inhibition of human DHFR.

Test [6] is described as follows: Inhibition of Streptococcus pneumoniae NAD-dependent DNA ligase assessed as equilibrium dissociation constant.
Another test relates to Staphylococcus aureus. The test can be described thus: Antibacterial activity against wild type Staphylococcus aureus ATCC 29213 by CLSI dilution method. The class given is functional.

Chain of DNA ligase 1 (Homo sapiens) (P18858 whole entry): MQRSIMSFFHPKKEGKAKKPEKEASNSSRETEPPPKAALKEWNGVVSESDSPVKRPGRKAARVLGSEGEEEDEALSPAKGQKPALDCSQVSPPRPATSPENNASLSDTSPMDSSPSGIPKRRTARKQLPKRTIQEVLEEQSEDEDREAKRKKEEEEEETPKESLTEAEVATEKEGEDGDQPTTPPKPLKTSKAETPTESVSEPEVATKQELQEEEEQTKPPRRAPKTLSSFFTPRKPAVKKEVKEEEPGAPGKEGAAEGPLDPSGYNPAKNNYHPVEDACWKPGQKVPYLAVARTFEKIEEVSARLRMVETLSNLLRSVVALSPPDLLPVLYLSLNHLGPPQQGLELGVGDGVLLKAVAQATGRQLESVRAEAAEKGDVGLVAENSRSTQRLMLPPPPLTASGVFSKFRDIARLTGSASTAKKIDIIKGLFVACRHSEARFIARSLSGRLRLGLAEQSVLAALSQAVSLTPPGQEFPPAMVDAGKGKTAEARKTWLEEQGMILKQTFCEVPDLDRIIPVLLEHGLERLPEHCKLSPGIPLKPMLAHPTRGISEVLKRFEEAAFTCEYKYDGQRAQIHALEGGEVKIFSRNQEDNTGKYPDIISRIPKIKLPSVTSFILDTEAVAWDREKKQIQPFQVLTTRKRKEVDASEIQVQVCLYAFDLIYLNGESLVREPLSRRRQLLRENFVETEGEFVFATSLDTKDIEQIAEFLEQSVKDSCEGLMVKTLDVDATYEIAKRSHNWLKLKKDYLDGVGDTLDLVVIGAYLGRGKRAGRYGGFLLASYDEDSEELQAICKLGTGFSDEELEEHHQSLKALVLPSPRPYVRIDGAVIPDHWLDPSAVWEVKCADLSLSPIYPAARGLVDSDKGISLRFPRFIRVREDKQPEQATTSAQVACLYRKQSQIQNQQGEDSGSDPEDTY

A word on the IC50: it is the midpoint of a concentration-inhibition curve. As usually defined, the Kd is the concentration at which binding is half-saturated. As to `NC(=O)c1cc2cc(CCc3ccccc3)c(C(F)(F)F)nc2nc1N`, the MIC in the test on Escherichia coli [1] is over 16 µg/mL; in the test on Escherichia coli [3], 32 µg/mL (≈ 88.8 µM); in the test with Streptococcus pneumoniae, over 16 µg/mL; in the test on Haemophilus influenzae, over 16 µg/mL; against Staphylococcus aureus it was over 16 µg/mL. The inhibition entry in [2] and in [5] was “inactive” in each case. This compound also gave an IC50 in [4] of over 10000 nM. Moreover, the Kd in test [6] stood at 1220 nM.
Take `Cc1cc2cc(C(N)=O)c(N)nc2nc1C(F)(F)F`: the MIC in the test with Escherichia coli [1] came to 0.5 µg/mL (≈ 1.85 µM); against Escherichia coli [3], 0.063 µg/mL (≈ 0.233 µM); in the test on Streptococcus pneumoniae, 8 µg/mL (≈ 29.6 µM); against Haemophilus influenzae it was 0.25 µg/mL (≈ 0.925 µM); in the test with Staphylococcus aureus, 4 µg/mL (≈ 14.8 µM). Moreover, the inhibition result in [2] and in test [5] was “inactive” each time. Besides, half-maximal inhibition in test [4] (IC50) was put at 500 nM. Moreover, in [6], the Kd was determined as 48 nM.
Consider `NC(=O)c1cc2c(N3CCC(O)CC3)c(Br)c(C(F)(F)F)nc2nc1N`, for which the MIC with Escherichia coli [1] is 8 µg/mL (≈ 18.4 µM); with Escherichia coli [3], 0.25 µg/mL (≈ 0.576 µM); with Streptococcus pneumoniae, 16 µg/mL (≈ 36.8 µM); in the test on Haemophilus influenzae, over 16 µg/mL; against Staphylococcus aureus, over 16 µg/mL. The inhibition entry in test [2] and in test [5] was “inactive” each time. In addition, the IC50 in test [4] worked out at 700 nM. The Kd in test [6] was 39 nM.
As to `NC(=O)c1cc2ccc(C(F)(F)F)nc2nc1N`, the MIC in the test with Escherichia coli [1] is 16 µg/mL (≈ 62.5 µM); in the test on Escherichia coli [3], 0.125 µg/mL (≈ 0.488 µM); against Streptococcus pneumoniae, over 16 µg/mL; with Haemophilus influenzae it was 0.5 µg/mL (≈ 1.95 µM); in the test with Staphylococcus aureus, 8 µg/mL (≈ 31.2 µM). Also, the inhibition entry in [2] and in test [5] was “inactive” throughout. The compound further had an IC50 in test [4] of 500 nM. The dissociation constant Kd in [6] stood at 101 nM.
Take `NC(=O)c1cc2c3c(c(Cl)nc2nc1N)CC3`: the MIC was 8 µg/mL (≈ 32.2 µM) in the test with Escherichia coli [1]; 0.25 µg/mL (≈ 1.01 µM) in the test with Escherichia coli [3]; over 16 µg/mL with Streptococcus pneumoniae; 8 µg/mL (≈ 32.2 µM) against Haemophilus influenzae; 16 µg/mL (≈ 64.3 µM) with Staphylococcus aureus. Also, the inhibition result in [2] and in test [5] was “inactive” throughout. Further, the IC50 in test [4] was found to be 600 nM. For the same compound, the Kd in test [6] is 152 nM.
With `CC(C)(OCc1ccccc1)c1nc2nc(N)c(C(N)=O)cc2cc1Br`, the MIC against Escherichia coli [1] is over 16 µg/mL; against Escherichia coli [3], 8 µg/mL (≈ 19.3 µM); with Streptococcus pneumoniae, over 16 µg/mL; in the test on Haemophilus influenzae, over 16 µg/mL; in the test with Staphylococcus aureus, over 16 µg/mL. Besides, the inhibition result in test [2] and in [5] was “inactive” throughout. For the same compound, in test [4], the IC50 is over 5000 nM. Further, the Kd in test [6] was 4310 nM.
Take `CCc1cc2cc(C(N)=O)c(N)nc2nc1C(F)(F)F`: the MIC was 8 µg/mL (≈ 28.1 µM) against Escherichia coli [1]; 0.25 µg/mL (≈ 0.88 µM) in the test on Escherichia coli [3]; over 16 µg/mL in the test with Streptococcus pneumoniae; 2 µg/mL (≈ 7.04 µM) against Haemophilus influenzae; 4 µg/mL (≈ 14.1 µM) against Staphylococcus aureus. In addition, the inhibition result in [2] and in [5] was “inactive” in each case. Further, the IC50 in [4] was determined as 600 nM. The Kd in test [6] worked out at 75 nM.
Consider `NC(=O)c1cc2c(CCO)cc(C(F)(F)F)nc2nc1N`, for which the MIC is over 16 µg/mL against Escherichia coli [1]; 1 µg/mL (≈ 3.33 µM) with Escherichia coli [3]; over 16 µg/mL with Streptococcus pneumoniae; 1 µg/mL (≈ 3.33 µM) in the test with Haemophilus influenzae; over 16 µg/mL against Staphylococcus aureus. In addition, the inhibition entry in test [2] and in test [5] was “inactive” each time. In test [4], this compound came in with an IC50 of 10000 nM. The Kd in test [6] came to 431 nM.
As for `CC(C)(C)OC(=O)N1CC(c2nc3nc(N)c(C(N)=O)cc3cc2Br)C1`, the MIC in the test on Escherichia coli [1], against Streptococcus pneumoniae, with Haemophilus influenzae and in the test on Staphylococcus aureus was over 16 µg/mL in each case. In addition, the inhibition result in test [2] and in test [5] was “inactive” throughout. Further, the IC50 in [4] is over 5000 nM. In test [6], the dissociation constant Kd is 2610 nM.
In the case of `Nc1ccc2c(Cl)cc(C(F)(F)F)nc2n1`, in [4], half-maximal inhibition (IC50) required 25000 nM.

Values taken from ChEMBL document CHEMBL2163244, “Structure-guided design, synthesis and biological evaluation of novel DNA ligase inhibitors with in vitro and in vivo anti-staphylococcal activity” (Bioorg Med Chem Lett, 2012).
